Reference: ChEMBL document CHEMBL3124924, “Bifunctional ethyl 2-amino-4-methylthiazole-5-carboxylate derivatives: synthesis and in vitro biological evaluation as antimicrobial and anticancer agents” (2014)

Columns and labels:
Assay type in all cases: functional
U-251 = experiment: Cytotoxicity against human U251 cells assessed as growth inhibition at 10 uM after 48 hrs by SRB assay; details: U-251, 48 h, read-out: GI
Procedure, shortened: (§1)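 NCI-60 one-dose primary screen run by the NCI Drug Evaluation Branch across the full 60-line panel. Single high-dose treatment with 48 h continuous drug exposure. Cell growth estimated by sulforhodamine B protein staining. Results given as percent growth of treated cells and expressed as percentage growth inhibition.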

SNB-75 = experiment: Cytotoxicity against human SNB75 cells assessed as growth inhibition at 10 uM after 48 hrs by SRB assay; details: SNB-75, 48 h, read-out: GI; procedure, shortened: as §1
SF-268 = experiment: Cytotoxicity against human SF268 cells assessed as growth inhibition at 10 uM after 48 hrs by SRB assay; details: SF-268, 48 h, read-out: GI; procedure, shortened: as §1
PC-3 = experiment: Cytotoxicity against human PC3 cells assessed as growth inhibition at 10 uM after 48 hrs by SRB assay; details: PC-3, 48 h, read-out: GI; procedure, shortened: as §1
UACC-62 = experiment: Cytotoxicity against human UACC62 cells assessed as growth inhibition at 10 uM after 48 hrs by SRB assay; details: UACC-62, 48 h, read-out: GI; procedure, shortened: as §1
SK-MEL-5 = experiment: Cytotoxicity against human SK-MEL-5 cells assessed as growth inhibition at 10 uM after 48 hrs by SRB assay; details: SK-MEL-5, 48 h, read-out: GI; procedure, shortened: as §1
SK-MEL-2 = experiment: Cytotoxicity against human SK-MEL-2 cells assessed as growth inhibition at 10 uM after 48 hrs by SRB assay; details: SK-MEL-2, 48 h, read-out: GI; procedure, shortened: as §1
LOX IMVI = experiment: Cytotoxicity against human LOXIMVI cells assessed as growth inhibition at 10 uM after 48 hrs by SRB assay; details: read-out: GI; procedure, shortened: as §1
[1] = Cytotoxicity against human UO31 cells assessed as growth inhibition at 10 uM after 48 hrs by SRB assay; details: UO-31, 48 h, read-out: GI; procedure, shortened: as §1
SN12C = experiment: Cytotoxicity against human SN12C cells assessed as growth inhibition at 10 uM after 48 hrs by SRB assay; details: read-out: GI; procedure, shortened: as §1
A498 = experiment: Cytotoxicity against human A498 cells assessed as growth inhibition at 10 uM after 48 hrs by SRB assay; details: A498, 48 h, read-out: GI; procedure, shortened: as §1
SR = experiment: Cytotoxicity against human SR cells assessed as growth inhibition at 10 uM after 48 hrs by SRB assay; details: read-out: GI; procedure, shortened: as §1
RPMI-8226 = experiment: Cytotoxicity against human RPMI8226 cells assessed as growth inhibition at 10 uM after 48 hrs by SRB assay; details: RPMI-8226, 48 h, read-out: GI; procedure, shortened: as §1
MOLT-4 = experiment: Cytotoxicity against human MOLT4 cells assessed as growth inhibition at 10 uM after 48 hrs by SRB assay; details: MOLT-4, 48 h, read-out: GI; procedure, shortened: as §1
K562 = experiment: Cytotoxicity against human K562 cells assessed as growth inhibition at 10 uM after 48 hrs by SRB assay; details: K562, 48 h, read-out: GI; procedure, shortened: as §1
CCRF-CEM = experiment: Cytotoxicity against human CCRF-CEM cells assessed as growth inhibition at 10 uM after 48 hrs by SRB assay; details: read-out: GI; procedure, shortened: as §1
IGROV-1 = experiment: Cytotoxicity against human IGROV1 cells assessed as growth inhibition at 10 uM after 48 hrs by SRB assay; details: IGROV-1, 48 h, read-out: GI; procedure, shortened: as §1
T47D = experiment: Cytotoxicity against human T47D cells assessed as growth inhibition at 10 uM after 48 hrs by SRB assay; details: read-out: GI; procedure, shortened: as §1
MDA-MB-468 = experiment: Cytotoxicity against human MDA-MB-468 cells assessed as growth inhibition at 10 uM after 48 hrs by SRB assay; details: MDA-MB-468, 48 h, read-out: GI; procedure, shortened: as §1
[2] = Cytotoxicity against human NCI-ADR-RES cells assessed as growth inhibition at 10 uM after 48 hrs by SRB assay; details: read-out: GI; procedure, shortened: as §1
MCF7 = experiment: Cytotoxicity against human MCF7 cells assessed as growth inhibition at 10 uM after 48 hrs by SRB assay; details: MCF7, 48 h, read-out: GI; procedure, shortened: as §1
[3] = Cytotoxicity against human Hs578T cells assessed as growth inhibition at 10 uM after 48 hrs by SRB assay; details: Hs-578T, read-out: GI; procedure, shortened: as §1
SW-620 = experiment: Cytotoxicity against human SW620 cells assessed as growth inhibition at 10 uM after 48 hrs by SRB assay; details: SW-620, 48 h, read-out: GI; procedure, shortened: as §1
HT-29 = experiment: Cytotoxicity against human HT-29 cells assessed as growth inhibition at 10 uM after 48 hrs by SRB assay; details: HT-29, 48 h, read-out: GI; procedure, shortened: as §1
HCT-15 = experiment: Cytotoxicity against human HCT15 cells assessed as growth inhibition at 10 uM after 48 hrs by SRB assay; details: HCT-15, 48 h, read-out: GI; procedure, shortened: as §1
HCT-116 = experiment: Cytotoxicity against human HCT116 cells assessed as growth inhibition at 10 uM after 48 hrs by SRB assay; details: HCT-116, 48 h, read-out: GI; procedure, shortened: as §1
HCC 2998 = experiment: Cytotoxicity against human HCC2998 cells assessed as growth inhibition at 10 uM after 48 hrs by SRB assay; details: HCC 2998, 48 h, read-out: GI; procedure, shortened: as §1
NCI-H522 = experiment: Cytotoxicity against human NCI-H522 cells assessed as growth inhibition at 10 uM after 48 hrs by SRB assay; details: NCI-H522, 48 h, read-out: GI; procedure, shortened: as §1
NCI-H322M = experiment: Cytotoxicity against human NCI-H322M cells assessed as growth inhibition at 10 uM after 48 hrs by SRB assay; details: read-out: GI; procedure, shortened: as §1
NCI-H226 = experiment: Cytotoxicity against human NCI-H226 cells assessed as growth inhibition at 10 uM after 48 hrs by SRB assay; details: NCI-H226, 48 h, read-out: GI; procedure, shortened: as §1
HOP-92 = experiment: Cytotoxicity against human HOP92 cells assessed as growth inhibition at 10 uM after 48 hrs by SRB assay; details: HOP-92, 48 h, read-out: GI; procedure, shortened: as §1

**Q.** For `Cc1nc(N)sc1C(=O)NCCO`, which inhibition of growth at 10 µM (U-251) is on record?
**A.** Its inhibition of growth at 10 µM is < 10%.

**Q.** And the inhibition of growth at 10 µM (SNB-75)?
**A.** Its inhibition of growth at 10 µM is < 10%.

**Q.** And the inhibition of growth at 10 µM (SF-268)?
**A.** The inhibition of growth at 10 µM was 2.48%.

**Q.** What about the inhibition of growth at 10 µM (PC-3) of the same compound?
**A.** Its inhibition of growth at 10 µM is < 10%.

**Q.** And the inhibition of growth at 10 µM (UACC-62)?
**A.** The inhibition of growth at 10 µM was 7.33%.

**Q.** What about the inhibition of growth at 10 µM (SK-MEL-5) of the same compound?
**A.** The inhibition of growth at 10 µM was < 10%.

**Q.** And the inhibition of growth at 10 µM (SK-MEL-2)?
**A.** The inhibition of growth at 10 µM was 87.4%.

**Q.** What about the inhibition of growth at 10 µM (LOX IMVI) of the same compound?
**A.** The inhibition of growth at 10 µM was < 10%.

**Q.** And the inhibition of growth at 10 µM [1]?
**A.** Its inhibition of growth at 10 µM is 20%.

**Q.** And the inhibition of growth at 10 µM (SN12C)?
**A.** Its inhibition of growth at 10 µM is < 10%.

**Q.** And the inhibition of growth at 10 µM (A498)?
**A.** Its inhibition of growth at 10 µM is < 10%.

**Q.** What about the inhibition of growth at 10 µM (SR) of the same compound?
**A.** Its inhibition of growth at 10 µM is < 10%.

**Q.** What about the inhibition of growth at 10 µM (RPMI-8226) of the same compound?
**A.** The inhibition of growth at 10 µM was < 10%.

**Q.** And the inhibition of growth at 10 µM (MOLT-4)?
**A.** The inhibition of growth at 10 µM was < 10%.

**Q.** And the inhibition of growth at 10 µM (K562)?
**A.** The inhibition of growth at 10 µM was < 10%.

**Q.** And the inhibition of growth at 10 µM (CCRF-CEM)?
**A.** The inhibition of growth at 10 µM was 40%.

**Q.** And the inhibition of growth at 10 µM (IGROV-1)?
**A.** Its inhibition of growth at 10 µM is < 10%.

**Q.** What about the inhibition of growth at 10 µM (T47D) of the same compound?
**A.** The inhibition of growth at 10 µM was < 10%.

**Q.** And the inhibition of growth at 10 µM (MDA-MB-468)?
**A.** The inhibition of growth at 10 µM was 3.17%.

**Q.** What about the inhibition of growth at 10 µM [2] of the same compound?
**A.** The inhibition of growth at 10 µM was < 10%.

**Q.** What about the inhibition of growth at 10 µM (MCF7) of the same compound?
**A.** Its inhibition of growth at 10 µM is 2.13%.

**Q.** What about the inhibition of growth at 10 µM [3] of the same compound?
**A.** The inhibition of growth at 10 µM was < 10%.

**Q.** What about the inhibition of growth at 10 µM (SW-620) of the same compound?
**A.** The inhibition of growth at 10 µM was < 10%.

**Q.** What about the inhibition of growth at 10 µM (HT-29) of the same compound?
**A.** Its inhibition of growth at 10 µM is < 10%.

**Q.** What about the inhibition of growth at 10 µM (HCT-15) of the same compound?
**A.** Its inhibition of growth at 10 µM is < 10%.

**Q.** What about the inhibition of growth at 10 µM (HCT-116) of the same compound?
**A.** Its inhibition of growth at 10 µM is 2.49%.

**Q.** What about the inhibition of growth at 10 µM (HCC 2998) of the same compound?
**A.** The inhibition of growth at 10 µM was < 10%.

**Q.** What about the inhibition of growth at 10 µM (NCI-H522) of the same compound?
**A.** Its inhibition of growth at 10 µM is 65.4%.

**Q.** And the inhibition of growth at 10 µM (NCI-H322M)?
**A.** The inhibition of growth at 10 µM was < 10%.

**Q.** And the inhibition of growth at 10 µM (NCI-H226)?
**A.** The inhibition of growth at 10 µM was 3.91%.

**Q.** And the inhibition of growth at 10 µM (HOP-92)?
**A.** Its inhibition of growth at 10 µM is 82.1%.
